# Screening results as filed in PubChem BioAssay.
# An excerpt weighted towards active compounds, which were near 1.6% of everything screened.
# SR-BI DiI inh – mouse SR-BI HDL lipid transfer inhibition | Q61009 | ldlA[mSR-BI] CHO cells, DiI-HDL uptake fluorescence, 3 h | inhibition, % at 12.5 µM | 0.96% of 320,000 active;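 active = mean replicate inhibition of at least 70% and a set share of replicates each scoring 70 or more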;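 also: 0% = median of neutral control wells and 100% = median of positive control wells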
# Target sequence (Q61009 whole entry, looked up): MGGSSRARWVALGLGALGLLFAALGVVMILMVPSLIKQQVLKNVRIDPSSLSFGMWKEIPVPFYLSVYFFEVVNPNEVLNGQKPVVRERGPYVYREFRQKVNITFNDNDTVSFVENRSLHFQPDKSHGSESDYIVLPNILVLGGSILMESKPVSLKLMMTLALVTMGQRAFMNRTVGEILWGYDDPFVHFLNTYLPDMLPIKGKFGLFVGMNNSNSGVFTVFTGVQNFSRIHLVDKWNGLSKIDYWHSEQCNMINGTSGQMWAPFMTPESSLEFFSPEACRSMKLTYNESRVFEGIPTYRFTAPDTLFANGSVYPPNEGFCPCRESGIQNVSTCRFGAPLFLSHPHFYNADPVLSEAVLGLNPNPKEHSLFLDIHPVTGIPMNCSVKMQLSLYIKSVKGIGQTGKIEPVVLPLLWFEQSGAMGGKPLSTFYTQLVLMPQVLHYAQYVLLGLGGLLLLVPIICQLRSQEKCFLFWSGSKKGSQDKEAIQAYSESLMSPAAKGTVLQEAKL
# RAD54 inh – blocks human RAD54 Holliday junction branch migration; inhibition, % at 10.4 µM; FAM/BHQ fluorescence; 0.14% of 360,000 active; Q92698;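 active = mean normalized replicate activity at least 40 and at least half of replicates scoring 40 or more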;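 also: 0% = median of neutral control wells and 100% = median of positive control wells; inhibitors cause a drop in the FAM fluorescence signal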
# dFosB activator – mouse delta FosB homodimer activation | activation, % at 25 µM | purified delta FosB, TAMRA-CDK5 oligo fluorescence polarization; percent of positive-control signal above neutral wells | 0.99% of 340,000 active | P13346;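 active = mean activation above about 17%, with every replicate also reaching it, limit read from the data, passing the limit was not always enough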
# PvdQ inh – blocks Pseudomonas aeruginosa PvdQ acylase activity | purified PvdQ acylase, fluorescence plate reader | inhibition, % at 10 µM | 0.063% of 340,000 active; in the data active = inhibition above about 30%, passing the limit was not always enough;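 also: 0% = vehicle neutral wells and 100% = reference inhibitor wells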
# S100A4 MyoIIA – blocks human S100A4 binding to myosin IIA peptide; inhibition, % at 10.7 µM; 0.14% of 360,000 active; P26447; AID 652163; S100A4/TAMRA-MyoIIA peptide fluorescence polarization;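 active = mean inhibition of at least 70% across replicates, with every replicate also reaching that level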
# Target sequence (P26447 whole entry, looked up): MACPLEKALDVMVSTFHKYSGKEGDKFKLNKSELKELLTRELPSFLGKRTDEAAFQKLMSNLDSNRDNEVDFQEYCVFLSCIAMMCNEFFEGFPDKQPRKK
#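 Assay system: human S100A4 monomer with TAMRA-labelled myosin IIA peptide / Buffer or medium: Calcium-containing HEPES buffer, pH 7.2 / Reagent: TAMRA-labelled myosin IIA heavy-chain peptide probe, 5 nM / Compound: one dose per compound / Timing: polarization read 5 min after assay mix addition, stable 5–60 min / Benchmarks: neutral control DMSO, positive control TFP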
# SR-BI DiI-HDL act – activators of SR-BI mediated HDL lipid uptake; CHO ldlA[mSR-BI] cells, DiI-HDL uptake fluorescence, 3 h; 100 = double the neutral-control signal; activation, % at 12.5 µM; 0.096% of 320,000 active;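 active = mean replicate activation of at least 60% and every replicate at or above 60%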;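 also: 0% = median plate neutral-control signal and 100% = twice that signal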
#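 Assay system: LDL receptor-deficient CHO ldlA cells overexpressing murine SR-BI / Medium: BSA-supplemented, HEPES-buffered Ham's F12, pH 7.4 / Probe or stimulus: DiI-labelled HDL at 10 µg/mL final / Timing: compound with DiI-HDL co-incubation, 3 h at 37 °C / Technique: bottom-read cell fluorescence after medium removal, ex 550/em 595 nm / Measure: HDL uptake via cellular fluorescence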
# The depositor's hits bear a star; ? = inconclusive; / = no result shown.
SMILES,SR-BI DiI inh,RAD54 inh,dFosB activator,PvdQ inh,S100A4 MyoIIA,SR-BI DiI-HDL act
COc1ccc2cc3cc(C(=O)NCCCN4CCOCC4)oc3nc2c1,10,60*,-26,-12,/,-10
C[C@@H]1CN([C@H](C)CO)C(=O)c2cc(NC(=O)Nc3ccc(C(F)(F)F)cc3)ccc2O[C@H]1CN(C)S(=O)(=O)c1ccc(Cl)cc1,-73,3,-2,-11,-4,73*
O=C(C[C@H]1CC[C@@H](NC(=O)Nc2cc(F)ccc2F)[C@H](CO)O1)Nc1ccc(-c2ccccc2)cc1,/,-2,/,/,1,/
CCOC(=O)N1CCN(C(=O)CSCC(=O)Nc2nc(-c3ccc(-c4ccccc4)cc3)cs2)CC1,85*,3,1,-21,6,-85
CC(=O)N1[C@@H]2c3ccc(-c4cccnc4)c(=O)n3C[C@H]1[C@H](CO)[C@H]2C(=O)N1CCc2ccccc2C1,/,5,/,/,19,/
COc1ccc(OC)c2[nH]c(C(=O)N/N=C/c3ccccc3O)cc12,124*,4,12,-8,-4,-124
CCn1c(=O)[nH]c2cc(C(=O)Nc3cc(C)cc(C)c3)ccc2c1=O,72*,/,7,-2,1,-72
COc1ccc2oc(C)c(C(=O)c3ccccc3)c2c1,/,/,-7,-28,-13,/
CC(C)=CCN1CCN(CCC2=C(C)CCCC2(C)C)CC1CCO (centres undefined),-15,/,-1,6,1,15
COCCCN(C(=O)c1ccccc1)c1nc(-c2ccc(OC)cc2)cs1,27,1,-4,11,-3,-27
COCCn1c(=NC(=O)CCS(=O)(=O)c2ccccc2)sc2cc(C(=O)OC)ccc21,11,-4,-12,-12,3,-11
C[C@@H]1CN([C@H](C)CO)S(=O)(=O)c2ccc(/C=C/c3ccccc3)cc2O[C@H]1CN(C)Cc1cncnc1,/,4,/,/,-6,/
Oc1ccccc1Nc1nc(NCc2ccco2)c2ccccc2n1,/,/,?,-10,-3,/
COC(=O)c1ccc(/C=C/c2c(-c3ccsc3)sc3ccccc23)cc1,79*,-1,1,-11,2,-79
C[C@H]1CN([C@@H](C)CO)C(=O)c2cc(C3=CCCCC3)cnc2O[C@H]1CN(C)C(=O)c1cccnc1,/,1,/,/,3,/
O=C(N/N=C/c1sc2ccccc2c1O)c1ccccc1,118*,-52,10,4,/,-118
COc1ccc2c3c([nH]c2c1)[C@H](CO)NCC31CCN(C(=O)C2CCCC2)CC1,/,/,/,/,-4,/
Cc1ccc(NC(N)=S)cc1C,-7,-2,-1,9,-2,7
C=CCn1c(=N)n(CC(=O)c2cccc([N+](=O)[O-])c2)c2ccccc21,6,/,6,-7,-6,-6
CCOc1ccccc1CNC(=O)c1nn(C)c2c1CS(=O)(=O)c1ccccc1-2,88*,1,1,2,-3,-88
CN1CCN(c2ccc(-c3cccc(NC(=O)COc4ccc(Cl)cc4)c3)nn2)CC1,41,7,-9,0,-5,-41
Nc1nc(N)c(C=Nc2ccc(Br)cc2)c(Nc2ccc(Br)cc2)n1,-2,2,108*,-5,-3,2
CCN(C(=O)COC(=O)c1ccccc1NCc1ccco1)c1c(N)n(Cc2ccccc2)c(=O)[nH]c1=O,73*,-3,-11,-22,-4,-73
CCN=C1S/C(=C/c2ccc(-c3ccc(F)cc3)o2)C(=O)N1CC,72*,-2,-10,-9,-6,-72
O=C(c1cccc(F)c1)N1CC[C@H]2[C@H](CO)Nc3ccc(C#Cc4cccc(F)c4)cc3[C@H]21,/,/,/,/,-5,/
SMILES,SR-BI DiI inh,RAD54 inh,dFosB activator,PvdQ inh,S100A4 MyoIIA,SR-BI DiI-HDL act
O=C(N[C@@H]1CC[C@H](CCNS(=O)(=O)Cc2ccccc2)O[C@@H]1CO)c1cnccn1,/,-5,/,/,-5,/
Cc1c(C)n(Cc2ccc(F)cc2)c2ccc(C(=O)N3CCN(c4ccccn4)CC3)cc12,-5,-3,27*,-10,-85,5
C[C@@H]1CN([C@@H](C)CO)C(=O)Cc2cc(NC(=O)CCN3CCOCC3)ccc2O[C@H]1CN(C)CC1CCCCC1,/,5,/,/,2,/
O=C1c2cccc3cccc(c23)C(=O)N1CCN1CCN(C(=S)Nc2ccccc2)CC1,72*,11,15,7,/,-72
Cc1noc(C)c1S(=O)(=O)Nc1ccc2c(c1)C(=O)N([C@H](C)CO)C[C@@H](C)[C@@H](CN(C)CC1CCCCC1)O2,/,2,/,/,9,/
O=C(N/N=C/c1ccccc1O)c1cccc(C(F)(F)F)c1,136*,6,-9,-9,/,-136
O=C(N/N=C/c1c(O)ccc2ccccc12)c1ccc(CO)nc1,43,-7,13,2,11,-43
Cn1c(C(=O)NCCN2CCOCC2)cc2c(=O)n(C)c3ccccc3c21,36,34,-8,4,-2,-36
O=C(N/N=C/c1ccc(F)cc1)c1cccc(NC(=O)c2ccc(F)cc2)c1,72*,0,-14,2,-1,-72
O=C(C1CCC1)N1CCN(c2cccc(C(F)(F)F)c2)CC1,13,-8,-9,-8,0,-13
COc1ccc(NC(=O)/C=C/c2cc(Br)ccc2OC)cc1,74*,6,3,-4,/,-74
O=C(NN=Cc1ccc(O)cc1O)c1ccccc1NS(=O)(=O)c1cccs1,97*,-3,-3,1,3,-97
Cc1noc(C)c1NC(=O)N(C)C[C@H]1OCCCC[C@@H](C)Oc2ccc(NC(=O)CCC(F)(F)F)cc2C(=O)N([C@H](C)CO)C[C@@H]1C,/,-4,/,/,-6,/
O=C(CC12CC3CC(CC(C3)C1)C2)NCc1ccccc1,-4,-13,-4,-10,1,4
Cc1cccc2c1-c1sc(C(=O)Nc3ccccc3N3CCN(C)CC3)cc1CO2,0,27,26*,-3,-6,0
COc1ccc(CN(C#N)c2nc(C)cc(C)n2)cc1,-6,10,-2,3,-8,6
O=[N+]([O-])c1ccc(O)c(/C=N/Nc2nc3ccccc3[nH]2)c1,87*,/,2,-7,-3,-87
CC(=Cc1ccccc1)C=C1SC(=S)N(CCCC(=O)Nc2ccc(C(=O)O)c(O)c2)C1=O,/,8,/,/,-4,/
COc1ccc(/C(C#N)=C/c2cccnc2)cc1,10,11,-21,74*,2,-10
CCOc1cc(N2CCOCC2)c(OCC)cc1NC(=O)c1ccc2ccccc2n1,95*,/,5,4,0,-95
